# High-throughput results (PubChem BioAssay)
# SKKanGAS inh: SKKanGAS growth inhibition. S. pyogenes SKKanGAS, kanamycin growth, BacTiter-Glo, 6 h. inhibition, % at 7.5 µM. 300,000 tested, 1.3% active. AID 1662;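 active = mean replicate score, as percent of positive control median, at least 50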;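 note: strain carries kanamycin resistance gene driven by streptokinase promoter and grows in 40 µg/ml kanamycin; loss of luminescence reflects streptokinase promoter inhibition or plain growth inhibition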
# aSyn UTR inh: MLPCN primary screen, SNCA 5' untranslated region | alpha-synuclein 5'UTR reporter, inhibitor activity | inhibition, % (tested at 7.5 µM) | 300,000 tested, 0.82% active; in the data active = inhibition above about 60%;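 note: H4 neuroglioblastoma cells stably carrying SNCA 5'UTR luciferase fusion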
# T cruzi inh: T. cruzi replication inhibition | AID 1885 | inhibition, % (no concentration beside the values) | T. cruzi beta-gal in NIH3T3, luminescence, 90 h | 300,000 tested, 1.4% active;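 active = mean inhibition across valid replicates above about 55%, limit read from the data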;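 note: signal also drops with host cell toxicity which is not excluded here; higher percent means less beta-gal luminescence so fewer parasites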
#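 Assay system: NIH/3T3 fibroblasts plus reporter T. cruzi. Amount: NIH/3T3 cells, 5,000 per well. Buffer or medium: DMEM, 2% fetal bovine serum. Doses: compound pinned at 50 nL/well, DMSO. Schedule: ≥90 h infection period, 3 h prior cell attachment. Signal: luminescent β-galactosidase signal after 60 min lysis. Read-out: parasite load inhibition, %.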
# Mdm2 MdmX PPI: inhibitors of human Mdm2/MdmX interaction; 330,000 tested, 3% active; inhibition, % at 8 µM; O15151+Q00987; SaOS-2 split-luciferase Mdm2/MdmX complementation, luminescence; AID 485346;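 active = inhibition of at least 50% at 8 µM in the primary screen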
# Target sequence (O15151 whole entry, looked up): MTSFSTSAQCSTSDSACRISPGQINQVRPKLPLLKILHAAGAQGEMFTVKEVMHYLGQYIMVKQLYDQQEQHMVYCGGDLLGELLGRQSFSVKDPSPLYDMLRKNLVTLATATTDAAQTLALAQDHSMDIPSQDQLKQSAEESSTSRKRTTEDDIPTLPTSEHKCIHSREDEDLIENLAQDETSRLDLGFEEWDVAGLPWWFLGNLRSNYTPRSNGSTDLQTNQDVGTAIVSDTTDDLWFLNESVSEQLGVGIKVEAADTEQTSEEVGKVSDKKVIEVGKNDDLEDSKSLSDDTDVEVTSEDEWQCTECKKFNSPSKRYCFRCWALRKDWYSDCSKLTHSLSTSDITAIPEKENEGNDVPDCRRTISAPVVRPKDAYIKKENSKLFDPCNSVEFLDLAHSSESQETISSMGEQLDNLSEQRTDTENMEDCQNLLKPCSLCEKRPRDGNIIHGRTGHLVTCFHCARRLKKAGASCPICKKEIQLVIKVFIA
# Target sequence (Q00987 whole entry, looked up): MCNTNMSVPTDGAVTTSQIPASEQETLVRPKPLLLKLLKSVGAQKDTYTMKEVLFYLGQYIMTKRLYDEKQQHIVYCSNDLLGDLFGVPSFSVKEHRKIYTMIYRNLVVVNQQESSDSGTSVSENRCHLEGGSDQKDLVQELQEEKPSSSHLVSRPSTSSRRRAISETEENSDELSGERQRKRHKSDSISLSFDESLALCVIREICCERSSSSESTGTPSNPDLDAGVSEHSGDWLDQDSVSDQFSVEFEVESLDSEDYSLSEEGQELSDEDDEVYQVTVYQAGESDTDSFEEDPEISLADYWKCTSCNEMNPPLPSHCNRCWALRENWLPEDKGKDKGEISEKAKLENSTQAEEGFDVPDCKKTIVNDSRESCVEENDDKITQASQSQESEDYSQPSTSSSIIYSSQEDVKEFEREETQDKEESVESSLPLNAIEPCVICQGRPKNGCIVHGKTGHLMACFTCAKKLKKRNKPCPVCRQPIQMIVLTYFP
# CSC inhib: cancer stem cell inhibition. cancer stem cell-like cells viability, luminescence. inhibition, % at 7.5 µM. 300,000 tested, 1.1% active. AID 2717; in the data active = inhibition above about 75%; tested in HMLE shEcad cells
# Mdm2-MdmX conf: confirmation of human Mdm2/MdmX interaction inhibitors. shares compounds with Mdm2 MdmX PPI. Mdm2-MdmX binding, luminescent assay. inhibition, % at 8 µM. 10,000 tested, 55% active; in the data active = inhibition above about 40%
# Full FLuc ctr: counter-screen for Mdm2/MdmX inhibitors: full-length luciferase. shares compounds with Mdm2 MdmX PPI. SaOS-2 full-length luciferase counterscreen, luminescence. inhibition, % at 8 µM. 6,200 tested, 77% active;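 active = mean inhibition at 8 µM reaching about 37%, which flags the compound as non-specific, limit read from the data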;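 note: p53-null SaOS-2 cells with luciferase driven by a doxycycline-inducible promoter; compound on cells about two nights before reading with doxycycline added after day one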
# A number is an active result; . = inactive; ? = inconclusive; / = not tested or not shown. Rows were chosen to be rich in hits. Some 5.4% of all compounds tested hit in one or more screens of this group.
SMILES,SKKanGAS inh,aSyn UTR inh,T cruzi inh,Mdm2 MdmX PPI,CSC inhib,Mdm2-MdmX conf,Full FLuc ctr
O=C(CCn1cnc(-c2ccccc2)c1-c1ccccc1)N/N=C/c1ccc(O)cc1,.,.,.,.,.,/,/
COc1ccc2nc(SCC(=O)N3CC(=O)Nc4ccccc43)c(C#N)cc2c1,.,.,.,65,.,68,46
COCCN(C(=O)CSc1nc2ccccc2c(=O)n1CC(C)C)c1c(N)n(Cc2ccccc2)c(=O)[nH]c1=O,.,.,.,.,.,/,/
COc1ccc(S(=O)(=O)N2c3ccccc3OCC2C)cc1 (stereo not given),.,.,.,.,.,/,/
CCc1ccc(NC(=O)CN(c2ccc3c(c2)OCO3)S(=O)(=O)c2c(C)noc2C)cc1,.,.,.,.,.,/,/
Cc1cc(C)cc(NC(=O)CSc2nc3[nH]ncc3c(=O)[nH]2)c1,.,.,.,60.2,.,61.6,49.6
NS(=O)(=O)c1ccc(N/N=C/c2cn(-c3ccccc3)nc2-c2cccs2)c([N+](=O)[O-])c1,.,.,67,96,96,.,/
Cc1cc(C)n(CCNC(=O)c2ccc3c(c2)OCO3)n1,.,.,.,.,.,/,/
COc1ccc(-c2cc(N)n(S(=O)(=O)c3ccc(C)cc3)n2)c(OC)c1,.,.,.,.,.,/,/
Cc1ccc(-n2nnnc2CNC(=O)c2ccc3c(c2)OCO3)cc1C,.,.,.,.,.,/,/
O=C(/C=C/c1ccc2ccccc2n1)N1CCN(S(=O)(=O)c2ccc(F)cc2)CC1,.,.,.,61,.,76,.
Nc1[nH]nc2nc(NCc3ccccc3)c3c(c12)CCN(Cc1ccccc1)C3,.,.,.,53,.,.,/
Cc1cc(NC(=O)c2cc(-c3ccccn3)nc3ccc(Br)cc23)no1,.,.,.,66.4,.,.,/
CC(=O)C(Cc1ccccc1)NC(=O)COC(=O)c1ccc(-n2cnnn2)cc1 (stereo not given),/,/,/,.,.,/,/
O=C(Nc1ccccn1)c1ccc(Cl)c(S(=O)(=O)N2CCc3ccccc32)c1,/,/,/,.,/,/,/
COc1ccc(S(=O)(=O)n2nc(-c3ccc(Cl)cc3)cc2N)cc1,.,.,.,51,.,52,59
S=C(NCCCn1ccnc1)NC1CCCCC1,.,.,.,.,.,/,/
COc1ccc(C2NCCc3c2[nH]c2ccccc32)cc1COc1ccc(F)cc1 (stereo not given),.,.,.,69,?,.,/
COc1ccc(C(=O)/C(=C\c2ccco2)N2C=CC=CC2=C(C#N)C#N)cc1,.,77,.,100,.,99,51
COc1ccc(S(=O)(=O)N2CCOc3ccccc32)cc1,.,.,.,60.5,.,63.0,54.2
COC(=O)c1ccc(-c2ccc(OC)c([C@H]3[C@H]4C=CC[C@@H](C)[C@@H]4C(=O)N3Cc3ccccc3)c2)cc1,.,.,.,61.8,.,45.1,45.8
O=C(CSc1nncs1)Nc1ccc(N2CCCCC2)cc1,/,/,/,.,/,/,/
COC(=O)N(C)c1nc2ccccc2s1,.,.,.,.,.,/,/
O=C(NCCCN1CCCCC1)c1ccc(CS(=O)c2ccc(Cl)cc2)o1 (stereo not given),.,.,.,.,.,/,/
COc1ccccc1-c1cc(C(F)(F)F)nc(S(=O)(=O)CCCC(=O)Nc2cc(C)on2)n1,.,.,.,100,.,99,.
SMILES,SKKanGAS inh,aSyn UTR inh,T cruzi inh,Mdm2 MdmX PPI,CSC inhib,Mdm2-MdmX conf,Full FLuc ctr
Cn1nnnc1Sc1ncnc2scc(-c3cccc4c3sc3ccccc34)c12,/,/,/,100,111,67,48
O=C(O)c1cccc(NC(=S)NC(=O)c2ccc(-c3ccc(Cl)cc3)o2)c1,.,.,.,.,.,/,/
CCCN(Cc1nnc(-c2ccccc2Cl)o1)C(=O)c1cc2ccccc2o1,.,.,.,.,.,/,/
CC1CN(C(=O)CCc2cc(C(C)(C)C)c(O)c(C(C)(C)C)c2)CC(C)O1 (stereo not given),.,.,.,.,.,/,/
Cc1ccc(C(=O)CCC(=O)OCC(=O)N(CC(C)C)c2c(N)n(Cc3ccccc3)c(=O)[nH]c2=O)cc1,.,.,.,.,.,/,/
C=CCN1C(=O)c2ccc(C(=O)N3CCC(C(N)=O)CC3)cc2C1=O,.,.,.,.,.,/,/
C[C@H](CO)N1C[C@H](C)[C@@H](CN(C)S(=O)(=O)c2ccc(F)cc2)Oc2ccc(NC(=O)Nc3ccccc3)cc2C1=O,/,/,/,.,.,/,/
Cc1cccc(Oc2ccccc2NC(=O)CSCC(=O)Nc2cc(C)on2)c1,/,/,/,66.7,/,57.9,108.5
CC(=O)N1CCC2(CC1)C/C(=N\NC(=S)Nc1ccccc1F)c1cc(O)ccc1O2,.,.,.,67.4,.,.,95.9
